The subject of experiment [1] is Hepatitis B virus. As to the kind of experiment: Antiviral activity against HBV genotype D in hydrodynamic injection-based C57BL/6 mouse model of HBV infection assessed as inhibition of liver HBV DNA level at 100 mg/kg, po dosed twice daily for 7 days by real-time PCR analysis. In kind it is functional, organism-based. Background: Quantitative PCR measures a nucleic acid by following its amplification.

Experiment [2] deals with Hepatitis B virus. As to the kind of experiment: Antiviral activity against HBV genotype D in hydrodynamic injection-based C57BL/6 mouse model of HBV infection assessed as inhibition of liver HBV DNA level at 200 mg/kg, po dosed twice daily for 7 days by real-time PCR analysis. In kind it is functional, organism-based.
Experiment [3] deals with Hepatitis B virus. As to the kind of experiment: Antiviral activity against HBV genotype D in hydrodynamic injection-based C57BL/6 mouse model of HBV infection assessed as inhibition of liver HBV DNA level at 50 mg/kg, po dosed twice daily for 7 days by real-time PCR analysis. In kind it is functional, organism-based.
Experiment [4] deals with Hepatitis B virus. Kind of experiment: Antiviral activity against HBV genotype D in hydrodynamic injection-based C57BL/6 mouse model of HBV infection assessed as inhibition of serum HBV DNA level at 200 mg/kg, po dosed twice daily for 7 days by real-time PCR analysis. In kind it is functional, organism-based.
The test system of experiment [5] is Hepatitis B virus. Kind of experiment: Antiviral activity against HBV genotype D in hydrodynamic injection-based C57BL/6 mouse model of HBV infection assessed as inhibition of serum HBV DNA level at 100 mg/kg, po dosed twice daily for 7 days by real-time PCR analysis. In kind it is functional, organism-based.
Experiment [6] relates to Hepatitis B virus. As to the kind of experiment: Antiviral activity against HBV genotype D in hydrodynamic injection-based C57BL/6 mouse model of HBV infection assessed as inhibition of serum HBV DNA level at 50 mg/kg, po dosed twice daily for 7 days by real-time PCR analysis. In kind it is functional, organism-based.
The subject of experiment [7] is Hepatitis B virus. Kind of experiment: Antiviral activity against HBV genotype D in hydrodynamic injection-based C57BL/6 mouse model of HBV infection assessed as inhibition of HBV replication at 50 mg/kg, po dosed once daily for 7 days by real-time PCR analysis. In kind it is functional, organism-based.
Experiment [8] deals with Hepatitis B virus. As to the kind of experiment: Antiviral activity against HBV infected in human HepG2.2.15 cells. In kind it is functional, organism-based. Conditions: HepG2 2.2.15.
The test system of experiment [9] is Hepatitis B virus. Kind of experiment: Antiviral activity against HBV infected in human HepG2.2.15 cells assessed as inhibition of intracellular viral DNA accumulation at 2 uM for 4 days by qPCR or qRT-PCR relative to control. In kind it is functional, organism-based. As to conditions: HepG2 2.2.15. The procedure, abridged:
(§1)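 HepAD38 or HepG2.2.15 cells were treated at 2 µM for 4 days, with medium replaced every 2 days. Intracellular and extracellular DNA and RNA were quantified by qPCR or qRT-PCR, and HBeAg and HBsAg by ELISA. Results were compared with DMSO vehicle as mean ± SD, using a two-tailed t-test.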

The subject of experiment [10] is Hepatitis B virus. Kind of experiment: Inhibition of HBsAg secretion in HBV infected human HepAD38 cells at 2 uM for 4 days by ELISA. In kind it is functional, organism-based. The procedure, abridged: as §1
In general terms: ELISA stands for enzyme-linked immunosorbent assay.

Experiment [11] deals with Hepatitis B virus. As to the kind of experiment: Antiviral activity against HBV infected in human HepAD38 cells. In kind it is functional, organism-based.
In experiment [12] the test system is Hepatitis B virus. Kind of experiment: Inhibition of HBsAg secretion in HBV infected human HepG2.2.15 cells at 2 uM for 4 days by ELISA. In kind it is functional, organism-based. Conditions: HepG2 2.2.15. The method, boiled down:
as §1

Experiment [13] relates to Hepatitis B virus. As to the kind of experiment: Antiviral activity against HBV infected in human HepAD38 cells assessed as inhibition of intracellular viral RNA accumulation at 2 uM for 4 days by qPCR or qRT-PCR relative to control. In kind it is functional, organism-based. The method, boiled down:
as §1

For experiment [14], the system named is Hepatitis B virus. As to the kind of experiment: Antiviral activity against HBV infected in human HepAD38 cells assessed as inhibition of intracellular viral DNA accumulation at 2 uM for 4 days by qPCR or qRT-PCR relative to control. In kind it is functional, organism-based. The method, boiled down: as §1
The subject of experiment [15] is Hepatitis B virus. Kind of experiment: Antiviral activity against HBV infected in […] cells. In kind it is functional, organism-based.
Experiment [16] has as its system Hepatitis B virus. As to the kind of experiment: Inhibition of HBeAg secretion in HBV infected human HepG2.2.15 cells at 2 uM for 4 days by ELISA relative to control. In kind it is functional, organism-based. Conditions: HepG2 2.2.15. The method, boiled down: as §1
Experiment [17] has as its system Hepatitis B virus. Kind of experiment: Antiviral activity against multidrug-resistant HBV infected in human HepG2.1403F cells assessed as reduction in viral replication incubated for 6 days by PCR analysis. In kind it is functional, organism-based. As to conditions: 144 h. The procedure, abridged: (§2)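 Wild-type HBV replication measured in HepAD38 and HepG2.2.15 cells, lamivudine/entecavir-resistant HBV in HepG2.A64 cells (rtL180M+rtT184L+rtM204V) and multidrug-resistant HBV in HepG2.1403F cells (rtL180M+rtM204V+rtS202G+rtN236T). Read-out is reduction of HBV DNA. EC50 is reported as mean ± SD.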

Experiment [18] relates to Hepatitis B virus. As to the kind of experiment: Antiviral activity against HBV infected in human HepAD38 cells assessed as reduction in viral DNA levels incubated for 6 days by PCR analysis. In kind it is functional, organism-based. As to conditions: HePAD38, 144 h.
The subject of experiment [19] is Hepatitis B virus. Kind of experiment: Antiviral activity against HBV infected in human HepG2.2.15 cells assessed as reduction in viral DNA levels incubated for 6 days by PCR analysis. In kind it is functional, organism-based. Conditions: HepG2 2.2.15, 144 h.
Experiment [20] concerns Hepatitis B virus. Kind of experiment: Antiviral activity against HBV infected in human HepAD38 cells assessed as inhibition of intracellular total viral RNA accumulation at 2 uM for 4 days by qPCR or qRT-PCR relative to control. In kind it is functional. The method, boiled down: as §1
Experiment [21] has as its system Hepatitis B virus. Kind of experiment: Antiviral activity against HBV infected in human HepG2.A64 cells containing reverse transcriptase L180M/T184L/M204V mutant assessed as reduction in viral replication incubated for 6 days by PCR analysis. Conditions: HepG2.A64, 144 h. In kind it is functional, organism-based. The procedure, abridged:
as §2

Activity, EC50 and inhibition data for five compounds are collected here from ChEMBL document CHEMBL4602735, “Discovery of (1H-Pyrazolo[3,4-c]pyridin-5-yl)sulfonamide Analogues as Hepatitis B Virus Capsid Assembly Modulators by Conformation Constraint” (J Med Chem, 2020).

The source made the active and inactive calls. The calls are words filed in the database; no cut-off is given here.

With `Cc1cc(Nc2nn(C3CC3)c3cnc(S(=O)(=O)N4CCC(OC(=O)CN(C)C)CC4)cc23)ccc1F`, the outcome in the experiment with Hepatitis B virus [1], in the experiment with Hepatitis B virus [2], in the experiment on Hepatitis B virus [3], with Hepatitis B virus [4], in the experiment with Hepatitis B virus [5] and with Hepatitis B virus [6] was Active. Also, the outcome in the experiment with Hepatitis B virus [7] was inactive.

As usually defined, the EC50 is the concentration needed to bring the measured effect to its halfway point. Regarding `COC(=O)C1=C(C)NC(c2ncc(F)cc2F)=N[C@H]1c1ccc(F)cc1Cl`, it took 53 nM to reach a half-maximal effect in the experiment on Hepatitis B virus [8] (EC50).

For the compound `COc1ccccc1/C(Br)=C(\NC(=O)c1ccc([N+](=O)[O-])cc1)C(=O)N1CCCCC1`, the inhibition result with Hepatitis B virus [9], with Hepatitis B virus [13] and in the experiment with Hepatitis B virus [14] was “Active” in each case. Moreover, the inhibition entry with Hepatitis B virus [10] and with Hepatitis B virus [12] was “inactive” throughout. The same compound registered an EC50 in the experiment on Hepatitis B virus [11] of 130 nM.

Compound `CCC(C)NS(=O)(=O)c1ccc(F)c(C(=O)Nc2ccc(F)c(F)c2)c1` (stereo unspecified) gave a concentration for a half-maximal effect (EC50) in the experiment on Hepatitis B virus [15] of 300 nM.

For the compound `CCOC(=O)C1=C(CN2CCOCC2)NC(c2nccs2)=NC1c1ccc(F)cc1Br` (stereo unspecified), the inhibition entry with Hepatitis B virus [16], with Hepatitis B virus [9], with Hepatitis B virus [20], with Hepatitis B virus [13] and with Hepatitis B virus [14] was “Active” in each case. Moreover, the EC50 with Hepatitis B virus [17] was found to be 42 nM; in the experiment with Hepatitis B virus [18], 13 nM; in the experiment with Hepatitis B virus [19] it was 6.6 nM; in the experiment on Hepatitis B virus [21], 6.3 nM. Besides, the inhibition entry with Hepatitis B virus [10] and with Hepatitis B virus [12] was “inactive” in each case.
